Source: PMC7134334 (Neuropharmacology, 2016)

Tests used:
[1] = tested on: WT Kv3.1 channels and VSD chimeras (S1-S4, S1-S3a, S3b-S4); assay type: cell-based; conditions: block calculated at depolarizing potentials of V1/2 +30 mV
Kv3.1_S3b-S4_2.1 = test: Patch-clamp current inhibition by gambierol, Kv3.1_S3b-S4_2.1 chimera; assay type: cell-based; conditions: read-out: IC50 (concentration that induces 50% current inhibition); Kv3.1_S3b-S4_2.1 in Ltk− cells; n = 4
Method in brief: (§1)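 Ltk− mouse fibroblasts (DMEM, 10% horse serum) transiently PEI-transfected with 15–200 ng cDNA, recorded ~20–28 h later at 20–23 °C. Bath (mM): NaCl 130, KCl 4, CaCl2 1.8, MgCl2 1, HEPES 10, glucose 10, pH 7.35. Pipette: KCl 110, K4BAPTA 5, K2ATP 5, MgCl2 1, HEPES 10, pH 7.2. Fast-perfused, final DMSO ≤0.5%. Fraction of current left at +40 mV Hill-fitted for IC50. Cells with >5 mV voltage error excluded. Mean ± SEM over cells.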

Kv3.1 [2] = biological target: T1, Kv3.1 (Homo sapiens, UniProt P48547); conditions: ref Kopljar et al., 2013; cited from earlier work
T1 sequence (P48547 1-511): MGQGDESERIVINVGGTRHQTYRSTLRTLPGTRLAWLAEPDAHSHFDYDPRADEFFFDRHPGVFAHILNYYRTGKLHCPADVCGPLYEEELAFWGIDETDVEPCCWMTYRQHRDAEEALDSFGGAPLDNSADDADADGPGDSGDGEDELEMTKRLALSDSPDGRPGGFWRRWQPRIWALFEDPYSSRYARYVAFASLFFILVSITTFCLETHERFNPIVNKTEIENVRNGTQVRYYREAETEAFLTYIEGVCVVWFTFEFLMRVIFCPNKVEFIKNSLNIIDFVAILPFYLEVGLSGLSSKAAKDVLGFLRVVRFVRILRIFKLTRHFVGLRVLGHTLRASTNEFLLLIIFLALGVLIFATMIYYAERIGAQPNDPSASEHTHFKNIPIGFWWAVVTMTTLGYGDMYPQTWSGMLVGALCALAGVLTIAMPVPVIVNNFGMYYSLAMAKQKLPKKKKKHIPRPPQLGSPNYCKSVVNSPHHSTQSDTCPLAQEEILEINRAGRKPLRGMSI

Kv2.1 V404T_S3b-S4_3.1 = test: Patch-clamp current inhibition by gambierol, Kv2.1 V404T_S3b-S4_3.1 chimera; assay type: cell-based
Method in brief: as §1

Kv3.1 [3] = biological target: T1, Kv3.1; test: Patch-clamp current inhibition by gambierol, WT Kv3.1 in Ltk− cells; assay type: cell-based; conditions: read-out: IC50 (concentration that induces 50% current inhibition); WT Kv3.1 expressed in Ltk− cells; mean ± SEM
Method in brief: as §1

Kv3.1_S1-S4_2.1 = test: Patch-clamp current inhibition by gambierol, Kv3.1_S1-S4_2.1 chimera; assay type: cell-based; conditions: read-out: IC50 (concentration that induces 50% current inhibition); Kv3.1_S1-S4_2.1 in Ltk− cells; n = 4
Method in brief: as §1

Kv3.1_S1-S3a_2.1 = test: Patch-clamp current inhibition by gambierol, Kv3.1_S1-S3a_2.1 chimera; assay type: cell-based; conditions: read-out: IC50 (concentration that induces 50% current inhibition); Kv3.1_S1-S3a_2.1 in Ltk− cells; n = 3
Method in brief: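 Ltk− mouse fibroblasts (DMEM, 10% horse serum) transiently PEI-transfected with channel cDNA and patch-clamped 20–28 h later at 20–23 °C. Bath (mM): NaCl 130, KCl 4, CaCl2 1.8, MgCl2 1, HEPES 10, glucose 10, pH 7.35; pipette KCl-based with BAPTA, ATP, pH 7.2. Toxin perfused from DMSO stock (final DMSO ≤0.5%). Remaining current at +40 mV Hill-fitted for IC50; mean ± SEM over cells.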

| SMILES | differences in IC50 values between WT channels and chimeras [1] [fold] | IC50 (Kv3.1_S3b-S4_2.1) [nM] | shift of the voltage dependence of activation to more positive potentials (Kv3.1 [2]) | fold difference compared to the Kv2.1 V404T mutant (Kv2.1 V404T_S3b-S4_3.1; Kv2.1 V404T_S3b-S4_3.1 vs previously reported Kv2.1 V404T value) | IC50 (Kv2.1 V404T_S3b-S4_3.1; read-out: IC50 (concentration that induces 50% current inhibition), Kv2.1 V404T_S3b-S4_3.1 in Ltk− cells, n = 3) [nM] | IC50 (Kv3.1 [3]) [nM] | IC50 (Kv3.1_S1-S4_2.1) [nM] | IC50 (Kv3.1_S1-S3a_2.1) [nM] |
| --- | --- | --- | --- | --- | --- | --- | --- | --- |
| O=C(NCC1CCCCN1)c1cc(OCC(F)(F)F)ccc1OCC(F)(F)F (centres unmarked) [Flecainide] | < 2 | – | – | – | – | – | – | – |
| C=CC/C=C\C=C/[C@H]1O[C@H]2C[C@H]3O[C@H]4CC[C@H]5O[C@H]6C[C@@]7(C)O[C@@]8(C)[C@@H](O)C[C@H](CCCO)O[C@@H]8C[C@@H]7O[C@@H]6C[C@@H]5O[C@]4(C)C[C@]3(C)O[C@@H]2C=C[C@]1(C)O [gambierol, Gambierol] | – | 143 ± 28 | more than +120 mV | ~ 2 fold | 900 ± 41 | 1.2 ± 0.2 | 280 ± 40 | 1.9 ± 0.2 |
